Reference: ChEMBL document CHEMBL1681731, “Synthesis, in vitro anti-inflammatory and cytotoxic evaluation, and mechanism of action studies of 1-benzoyl-β-carboline and 1-benzoyl-3-carboxy-β-carboline derivatives” (Bioorg Med Chem, 2011)
Active and inactive are the calls of the source. The calls are words filed in the database; no cut-off is given here.

Legend:
[1] = Antiinflammatory activity against human neutrophil assessed as inhibition of N-formyl-l-methionyl phenylalanine/cytochalasin B-induced superoxide anion generation by spectrophotometry; type: functional, cell-based
Summary of the method: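 Ferricytochrome c (0.5 mg/mL) reduction, SOD-inhibitable, with 1 mM Ca2+. Neutrophils (6 × 10^5 cells/mL) equilibrated 2 min at 37 °C, then drug or 0.1% DMSO for 5 min. Cytochalasin B 1 µg/mL preincubation, then 100 nM FMLP for 3 min. A550 monitored continuously with stirring. IC50 computed; mean ± SEM, n = 3.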

RAW264.7 [2] = experiment: Antiinflammatory activity against mouse RAW264.7 cells assessed as reduction of lipopolysaccharide/interferon-gamma induced PGE2 production at 1 uM by EIA; type: functional
Summary of the method: (§1)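 RAW 264.7 macrophages (passages 9–20) stimulated with LPS/IFN-γ; compound tested at 1, 3 and 10 µM. Supernatant PGE2 measured by competitive EIA: anti-PGE2 antibody plus peroxidase-PGE2 tracer, 1 h RT; TMB/H2O2 30 min; H2SO4 stop; A450. Results given as % inhibition.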

RAW264.7 [3] = experiment: Antiinflammatory activity against mouse RAW264.7 cells assessed as reduction of lipopolysaccharide/interferon-gamma induced PGE2 production at 10 uM after 18 hrs; type: functional; details: RAW264.7, 18 h; summary of the method: as §1
[4] = Cytotoxicity activity against human KBVIN cells assessed as growth inhibition at 10 ug/ml after 72 hrs sulforhodamine B assay; type: functional
Summary of the method: (§2)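 Cells kept in RPMI-1640/10% FBS with antibiotics at 37 °C, 5% CO2. Trypsinized cells seeded and given compound from DMSO-diluted stock. Incubated 72 h, then fixed with 10% TCA. Stained 10 min with 0.4% sulforhodamine B in 1% HOAc, washed, dye dissolved in 10 mM Trizma. A515 read; growth relative to net protein increase of controls.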

[5] = Antiinflammatory activity against mouse […] cells assessed as inhibition of lipopolysaccharide/interferon-gamma induced nitric oxide production; type: functional, cell-based
Summary of the method: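 RAW 264.7 cells in DMEM/10% FCS, passages 9–20. Nitrite induced by LPS (1 µg/mL) plus IFN-γ (50 U/mL) for 18 h with or without compound. Griess reagent (1% sulfanilamide, 0.1% naphthylenediamine in 5% H3PO4) read at OD550. EC50 calculated.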

A549 = experiment: Cytotoxicity activity against human A549 cells assessed as growth inhibition at 10 ug/ml after 72 hrs sulforhodamine B assay; type: functional; details: A549, 72 h; summary of the method: as §2
DU-145 = experiment: Cytotoxicity activity against human DU145 cells assessed as growth inhibition at 10 ug/ml after 72 hrs sulforhodamine B assay; type: functional; details: DU-145, 72 h; summary of the method: as §2
RAW264.7 [6] = experiment: Antiinflammatory activity against mouse RAW264.7 cells assessed as reduction of lipopolysaccharide/interferon-gamma induced PGE2 production at 3 uM after 18 hrs; type: functional; details: RAW264.7, 18 h; summary of the method: as §1
KB = experiment: Cytotoxicity activity against human KB cells assessed as growth inhibition at 10 ug/ml after 72 hrs sulforhodamine B assay; type: functional; summary of the method: as §2
[7] = Therapeutic index, ratio of CC50 for mouse […] cells to EC50 for inhibition of lipopolysaccharide/interferon-gamma induced nitric oxide production in mouse […] cells; type: cell-based; details: read-out: TI
[8] = Antiinflammatory activity against human neutrophil assessed as inhibition of N-formyl-l-methionyl phenylalanine/cytochalasin B-induced elastase release; type: functional, cell-based
Summary of the method: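 Neutrophils (6 × 10^5/mL) supplemented with 100 µM MeO-Suc-Ala-Ala-Pro-Val-p-nitroanilide, equilibrated 2 min at 37 °C, then given drug or 0.1% DMSO vehicle for 5 min. Activated with 100 nM FMLP plus 0.5 µg/mL cytochalasin B. Absorbance at 405 nm followed continuously. Release expressed as percent of drug-free activated control. IC50 computed; mean ± SEM, n = 3.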

[9] = Cytotoxicity against mouse […] cells by MTT assay; type: functional
Summary of the method: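 Viability of RAW 264.7 cells taken as mitochondrial reduction of MTT to formazan. Formazan read at OD550.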

[10] = test system: Radical scavenging activity; experiment: Antioxidant activity assessed as residual DPPH radical scavenging activity; type: functional

| SMILES | IC50 [1] | inhibition at 1 µM (RAW264.7 [2]) | inhibition at 10 µM (RAW264.7 [3]) | GI50 [4] | EC50 ([5]; Mus musculus, read-out: EC50) | GI50 (A549) | GI50 (DU-145) | inhibition at 3 µM (RAW264.7 [6]) | GI50 (KB) | selectivity ratio [7] | IC50 [8] | CC50 [9] | Activity [10] | EC50 [5] |
| --- | --- | --- | --- | --- | --- | --- | --- | --- | --- | --- | --- | --- | --- | --- |
| OC(c1ccc(Br)cc1)c1nccc2c1[nH]c1ccccc12 (stereo not given) | 8.84 µM | 0% | 34% | 14.5 µM | 740 nM | 19 µM | 13.3 µM | 21% | 15.9 µM | 95 | 14.2 µM | 70.1 µM |  |  |
| Cc1cccc(C(=O)c2nc(C(=O)O)cc3c2[nH]c2ccccc23)c1 |  | 98% |  |  | 470 nM |  |  | 100% |  | 34 |  | 16.4 µM | inactive |  |
| O=C(O)c1cc2c([nH]c3ccccc32)c(C(=O)c2ccc(Br)cc2)n1 | 2.28 µM | 98% |  | > 40 µM | 530 nM | > 40 µM | > 40 µM | 100% | > 40 µM | 20 | 1.99 µM | 10.7 µM | inactive |  |
| CC(O)c1nccc2c1[nH]c1ccccc12 (stereo not given) | 9.4 µM | 0% | 0% | > 40 µM |  | > 40 µM | > 40 µM | 0% | > 40 µM |  | > 30 µM | 0.28 µM |  | Not Active |
| O=C(O)c1cc2c([nH]c3ccccc32)c(C(=O)c2cccc([N+](=O)[O-])c2)n1 |  |  |  |  |  |  |  |  |  |  |  |  | inactive |  |
| Cc1ccccc1C(=O)c1nccc2c1[nH]c1ccccc12 | > 30 µM | 0% | 82% | > 40 µM | 2120 nM | > 40 µM | > 40 µM | 44% | > 40 µM | > 2000 | > 30 µM |  |  |  |
| O=C(c1ccc([N+](=O)[O-])cc1)c1nccc2c1[nH]c1ccccc12 | > 30 µM | 0% | 100% | > 40 µM | 660 nM | > 40 µM | > 40 µM | 100% | > 40 µM | 6 | > 30 µM | 3.86 µM |  |  |
| CC(=O)O[C@H]1C(=O)[C@@]2(C)[C@H]([C@H](OC(=O)c3ccccc3)[C@]3(O)C[C@H](OC(=O)[C@H](O)[C@@H](NC(=O)c4ccccc4)c4ccccc4)C(C)=C1C3(C)C)[C@]1(OC(C)=O)CO[C@@H]1C[C@@H]2O [PACLITAXEL] |  |  |  | > 1 µM |  | 0.00558 µM | 0.00555 µM |  | 0.00487 µM |  |  |  |  |  |
| COc1ccc(C(O)c2nccc3c2[nH]c2ccccc23)cc1 (stereo not given) |  | 0% | 19% |  | 2080 nM |  |  | 0% |  | 764 |  | 1590 µM |  |  |
| N=C(N)NN [PIMAGEDINE] |  | 8% | 42% |  | 22600 nM |  |  | 21% |  | 16 |  | 358 µM |  |  |
| O=C(c1cccc([N+](=O)[O-])c1)c1nccc2c1[nH]c1ccccc12 | 16.6 µM | 0% | 96% | > 40 µM | 1060 nM | > 40 µM | > 40 µM | 95% | > 40 µM | 20 |  | 21.6 µM |  |  |
| COc1cccc(C(=O)c2nc(C(=O)O)cc3c2[nH]c2ccccc23)c1 |  |  |  |  |  |  |  |  |  |  |  |  | inactive |  |
| COC(=O)c1cc2c([nH]c3ccccc32)c(C(=O)c2ccc(OC)cc2)n1 | > 30 µM | 98% |  | > 40 µM | 510 nM | > 40 µM | > 40 µM | 100% | > 40 µM | 4 | > 30 µM | 1.95 µM |  |  |
| COc1ccc(C(=O)c2nc(C(=O)O)cc3c2[nH]c2ccccc23)cc1 | 16.1 µM | 28% |  | > 40 µM | 230 nM | > 40 µM | > 40 µM | 98% | > 40 µM | 187 | 10.4 µM | 43.1 µM | inactive |  |
| O=C(c1cccc(Br)c1)c1nccc2c1[nH]c1ccccc12 | > 30 µM | 97% |  | > 40 µM | 1160 nM | > 40 µM | > 40 µM | 98% | > 40 µM | 44 | > 30 µM | 51.4 µM |  |  |
| O=c1cc(N2CCOCC2)oc2c(-c3ccccc3)cccc12 [LY-294002] | 1.12 µM |  |  |  |  |  |  |  |  |  | 1.92 µM |  |  |  |
| CC(=O)c1nc(C(N)=O)cc2c1[nH]c1ccccc12 [STELLARINES A] | 14.5 µM | 0% | 90% | > 40 µM | 920 nM | > 40 µM | > 40 µM | 90% | > 40 µM | 21 | 5.82 µM | 19.8 µM |  |  |
| COc1ccc(C(=O)c2nccc3c2[nH]c2ccccc23)cc1 | > 30 µM | 0% | 95% | > 40 µM | 4590 nM | > 40 µM | > 40 µM | 95% | > 40 µM | 18 | > 30 µM | 83.4 µM |  |  |
| Cc1ccc(C(=O)c2nccc3c2[nH]c2ccccc23)cc1 | > 30 µM | 25% | 100% | > 40 µM | 1260 nM | > 40 µM | > 40 µM | 99% | > 40 µM | 42 | > 30 µM | 52.8 µM |  |  |
| OC(c1ccccc1)c1nccc2c1[nH]c1ccccc12 (stereo not given) | 7.88 µM | 0% | 0% | 22.6 µM | 310 nM | > 40 µM | > 40 µM | 0% | > 40 µM | 186 | > 30 µM | 57.4 µM |  |  |
| COc1ccccc1C(=O)c1nc(C(=O)O)cc2c1[nH]c1ccccc12 |  |  |  |  |  |  |  |  |  |  |  |  | inactive |  |
| O=C(c1ccc(Br)cc1)c1nccc2c1[nH]c1ccccc12 | > 30 µM | 98% |  | > 40 µM | 300 nM | > 40 µM | > 40 µM | 100% | > 40 µM | 492 | > 30 µM | 149 µM |  |  |
| COc1ccc2c(c1)c(CC(=O)O)c(C)n2C(=O)c1ccc(Cl)cc1 [INDOMETHACIN] | 38.3 µM |  |  |  |  |  |  |  |  |  | 32 µM |  |  |  |
| O=C(c1ccccc1Br)c1nccc2c1[nH]c1ccccc12 | > 30 µM | 0% | 89% | > 40 µM | 6970 nM | > 40 µM | > 40 µM | 37% | > 40 µM | 8 | > 30 µM | 53.8 µM |  |  |
| O=C(c1ccccc1)c1nccc2c1[nH]c1ccccc12 | > 30 µM | 0% | 82% | > 40 µM | 2670 nM | > 40 µM | > 40 µM | 39% | > 40 µM | 49 | > 30 µM | 131 µM |  |  |
